Measured values taken from ChEMBL document CHEMBL2169842, “Structure-activity relationship in the antitumor activity of 6-, 8- or 6,8-substituted 3-benzylamino-β-carboline derivatives” (Bioorg Med Chem Lett, 2012).
The source made the active and inactive calls. The rule behind the calls is not given here.

Assays:
[1] = Cytotoxicity against mouse Sarcoma 180 cells after 24 to 72 hrs by MTT assay; type: functional, cell-based
How it was run: (§1)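 MTT assay. IC50 taken as the drug concentration giving 50% inhibition of cell growth. Values are mean ± S.D. of four independent experiments, each run in triplicate.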

HEK-293T = experiment: Cytotoxicity against human 293T cells after 24 to 72 hrs by MTT assay; type: cell-based; how it was run: as §1
[2] = Cytotoxicity against human HeLaS3 cells after 24 to 72 hrs by MTT assay; type: functional, cell-based; conditions: HeLa S3; how it was run: as §1
[3] = Cell cycle arrest in human HeLaS3 cells assessed as accumulation at G2/M phase after 48 hrs using propidium iodide staining by flow cytometry (reference value: 16.21%); type: functional, cell-based; conditions: HeLa S3
How it was run: (§2)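 HeLa S-3 cells incubated without (control) or with compound for 9, 24 or 48 h, then fixed and stained with propidium iodide. DNA content read by flow cytometry. Populations given as percent in sub-G1, G1, S and G2/M phases.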

[4] = Cell cycle arrest in human HeLaS3 cells assessed as accumulation at G2/M phase after 24 hrs using propidium iodide staining by flow cytometry (reference value: 16.21%); type: functional, cell-based; conditions: HeLa S3; how it was run: as §2
[5] = Cell cycle arrest in human HeLaS3 cells assessed as accumulation at G2/M phase after 9 hrs using propidium iodide staining by flow cytometry (reference value: 16.21%); type: functional, cell-based; conditions: HeLa S3; how it was run: as §2
[6] = Cell cycle arrest in human HeLaS3 cells assessed as accumulation at S phase after 48 hrs using propidium iodide staining by flow cytometry (reference value: 6.36%); type: functional, cell-based; conditions: HeLa S3
[7] = Cell cycle arrest in human HeLaS3 cells assessed as accumulation at S phase after 24 hrs using propidium iodide staining by flow cytometry (reference value: 6.36%); type: functional, cell-based; conditions: HeLa S3
[8] = Cell cycle arrest in human HeLaS3 cells assessed as accumulation at S phase after 9 hrs using propidium iodide staining by flow cytometry (reference value: 6.36%); type: functional, cell-based; conditions: HeLa S3
[9] = Cell cycle arrest in human HeLaS3 cells assessed as accumulation at G1 phase after 48 hrs using propidium iodide staining by flow cytometry (reference value: 75.29%); type: functional, cell-based; conditions: HeLa S3; how it was run: as §2
[10] = Cell cycle arrest in human HeLaS3 cells assessed as accumulation at G1 phase after 24 hrs using propidium iodide staining by flow cytometry (reference value: 75.29%); type: functional, cell-based; conditions: HeLa S3; how it was run: as §2
[11] = Cell cycle arrest in human HeLaS3 cells assessed as accumulation at G1 phase after 9 hrs using propidium iodide staining by flow cytometry (reference value: 75.29%); type: functional, cell-based; conditions: HeLa S3; how it was run: as §2
[12] = Cell cycle arrest in human HeLaS3 cells assessed as accumulation at sub-G1 phase after 48 hrs using propidium iodide staining by flow cytometry (reference value: 2.41%); type: functional, cell-based; conditions: HeLa S3; how it was run: as §2
[13] = Cell cycle arrest in human HeLaS3 cells assessed as accumulation at sub-G1 phase after 24 hrs using propidium iodide staining by flow cytometry (reference value: 2.41%); type: functional, cell-based; conditions: HeLa S3; how it was run: as §2
[14] = Cell cycle arrest in human HeLaS3 cells assessed as accumulation at sub-G1 phase after 9 hrs using propidium iodide staining by flow cytometry (reference value: 2.41%); type: functional, cell-based; conditions: HeLa S3; how it was run: as §2
HeLa S3 [15] = experiment: Induction of apoptosis in human HeLaS3 cells assessed as DNA fragmentation after 48 hrs agarose-gel electrophoresis; type: functional, cell-based
How it was run: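 HeLa S-3 cells treated with compound for 48 h. Genomic DNA extracted and run on a 2% agarose gel beside a 100 bp ladder marker to detect DNA fragmentation.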

HeLa S3 [16] = experiment: Induction of apoptosis in human HeLaS3 cells assessed as formation of chromatin condensation and fragmented nuclei after 48 hrs by Hoechst 33342 staining; type: functional, cell-based
How it was run: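 HeLa S-3 cells treated with compound for 48 h, then stained with Hoechst 33342. Nuclear chromatin examined by fluorescence microscopy for condensation and fragmented nuclei, with untreated cells as comparison.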

CNc1cc(Cl)cc2c1[nH]c1cnc(NCc3ccccc3)cc12
IC50 [1]: 0.25 µM
IC50 (HEK-293T): 0.35 µM
IC50 [2]: 0.2 µM

CC(C)(C)C(=O)Nc1ccc2[nH]c3cnc(NCc4ccccc4)cc3c2c1
IC50 [2]: 14 µM

O=C(Nc1cc(Cl)cc2c1[nH]c1cnc(NCc3ccccc3)cc12)c1ccncc1
IC50 [1]: 7.9 µM
IC50 (HEK-293T): 8 µM
IC50 [2]: 13 µM

CCS(=O)(=O)Nc1ccc2[nH]c3cnc(NCc4ccccc4)cc3c2c1
IC50 [2]: 3.4 µM

CNc1cccc2c1[nH]c1cnc(N)cc12
IC50 [2]: 12 µM

CNc1cccc2c1[nH]c1cnc(NCc3cccc(Oc4ccccc4)c3)cc12
IC50 [2]: 0.032 µM

CCCC(=O)Nc1cc(Cl)cc2c1[nH]c1cnc(NCc3ccccc3)cc12
IC50 [1]: 1.35 µM
IC50 (HEK-293T): 2.3 µM
IC50 [2]: 2.6 µM

CNc1cccc2c1[nH]c1cnc(NCc3ccccc3)cc12
IC50 [1]: 0.024 µM
IC50 [2]: 0.046 µM

CS(=O)(=O)Nc1ccc2[nH]c3cnc(NCc4ccccc4)cc3c2c1
IC50 [2]: 19 µM

CCCCC(=O)Nc1cc(Cl)cc2c1[nH]c1cnc(N)cc12
IC50 [1]: 18.1 µM
IC50 [2]: 27 µM

Clc1cc(NCc2ccccn2)c2[nH]c3cnc(NCc4ccccc4)cc3c2c1
IC50 [1]: 1 µM
IC50 (HEK-293T): 1.1 µM
IC50 [2]: 1.5 µM

c1ccc(CNc2cc3c(cn2)[nH]c2ccc(NCc4ccco4)cc23)cc1
IC50 [2]: 15 µM

Nc1ccc2[nH]c3cnc(NCc4ccccc4)cc3c2c1
IC50 [2]: 11 µM

Clc1ccc2[nH]c3cnc(NCc4cccc(Oc5ccccc5)c4)cc3c2c1
IC50 [1]: 1.36 µM
IC50 [2]: 1.8 µM

CCCNc1cc(Cl)cc2c1[nH]c1cnc(NCc3ccccc3)cc12
IC50 [1]: 1.36 µM
IC50 (HEK-293T): 2 µM
IC50 [2]: 2.9 µM

O=[N+]([O-])c1ccc2[nH]c3cnc(NCc4ccccc4)cc3c2c1
IC50 [2]: 28 µM

Clc1cc(NCc2cccnc2)c2[nH]c3cnc(NCc4ccccc4)cc3c2c1
IC50 [1]: 0.76 µM
IC50 (HEK-293T): 1 µM
IC50 [2]: 1.2 µM

c1ccc(CNc2cc3c(cn2)[nH]c2ccccc23)cc1
Activity [3]: 52.8%
Activity [4]: 67.7%
Activity [5]: 57%
Activity [6]: 16.2%
Activity [7]: 9.18%
Activity [8]: 14.3%
Activity [9]: 12.2%
Activity [10]: 6.93%
Activity [11]: 22.6%
Activity [12]: 18.8%
Activity [13]: 16.2%
Activity [14]: 6.08%
Activity (HeLa S3 [15]): Active
Activity (HeLa S3 [16]): Active
IC50 [1]: 0.44 µM
IC50 [2]: 0.11 µM

O=C(Nc1cc(Cl)cc2c1[nH]c1cnc(NCc3ccccc3)cc12)C(F)(F)C(F)(F)C(F)(F)F
IC50 [1]: 5.2 µM
IC50 [2]: 7 µM

c1ccc(CNc2ccc3[nH]c4cnc(NCc5ccccc5)cc4c3c2)cc1
IC50 [2]: 21 µM

Clc1cc(NCc2cccs2)c2[nH]c3cnc(NCc4ccccc4)cc3c2c1
IC50 [1]: 1.69 µM
IC50 (HEK-293T): 4 µM
IC50 [2]: 4.2 µM

CCC(=O)Nc1cc(Cl)cc2c1[nH]c1cnc(NCc3ccccc3)cc12
IC50 [1]: 5.4 µM
IC50 (HEK-293T): 5.8 µM
IC50 [2]: 9.9 µM

Clc1cc(NCc2ccco2)c2[nH]c3cnc(NCc4ccccc4)cc3c2c1
IC50 (HEK-293T): 3.1 µM
IC50 [2]: 3.8 µM

CC(=O)Nc1cc(Cl)cc2c1[nH]c1cnc(NCc3ccccc3)cc12
IC50 [1]: 16.2 µM
IC50 (HEK-293T): 15 µM
IC50 [2]: 21 µM

CCCCC(=O)Nc1cccc2c1[nH]c1cnc(N)cc12
IC50 [1]: 38 µM
IC50 [2]: 56 µM

c1ccc(Oc2cccc(CNc3cc4c(cn3)[nH]c3ccccc34)c2)cc1
IC50 [1]: 0.03 µM
IC50 [2]: 0.074 µM

Nc1cc2c(cn1)[nH]c1c(NC(=O)c3ccccc3)cc(Cl)cc12
IC50 [1]: 12.4 µM
IC50 [2]: 26.1 µM

O=C(Nc1cc(Cl)cc2c1[nH]c1cnc(NCc3ccccc3)cc12)C(F)(F)C(F)(F)F
IC50 [1]: 6.1 µM
IC50 [2]: 9.2 µM

CCCCCC(=O)Nc1cc(Cl)cc2c1[nH]c1cnc(NCc3ccccc3)cc12
IC50 [1]: 0.92 µM
IC50 (HEK-293T): 1.4 µM
IC50 [2]: 2.13 µM

O=C(Nc1cccc2c1[nH]c1cnc(NCc3ccccc3)cc12)c1ccccc1
Activity [3]: 63.4%
Activity [4]: 71.1%
Activity [5]: 65.6%
Activity [6]: 9.05%
Activity [7]: 10.2%
Activity [8]: 9.4%
Activity [9]: 9.36%
Activity [10]: 12.8%
Activity [11]: 21.1%
Activity [12]: 18.2%
Activity [13]: 5.87%
Activity [14]: 3.89%
Activity (HeLa S3 [15]): Active
Activity (HeLa S3 [16]): Active
IC50 [2]: 0.141 µM

Clc1cc(NCc2ccccc2)c2[nH]c3cnc(NCc4ccccc4)cc3c2c1
IC50 [1]: 2.6 µM
IC50 (HEK-293T): 3.8 µM
IC50 [2]: 4.2 µM

CNc1ccc2[nH]c3cnc(NCc4ccccc4)cc3c2c1
IC50 [2]: 10 µM

O=C(Nc1ccc2[nH]c3cnc(NCc4ccccc4)cc3c2c1)c1ccccc1
IC50 [2]: 10 µM

Nc1cc(Cl)cc2c1[nH]c1cnc(NCc3ccccc3)cc12
IC50 [1]: 3.24 µM
IC50 (HEK-293T): 9.8 µM
IC50 [2]: 6.09 µM

Nc1cc2c(cn1)[nH]c1c(NC(=O)c3ccccc3)cccc12
IC50 [1]: 98 µM
IC50 [2]: 118 µM

O=C(Nc1cc(Cl)cc2c1[nH]c1cnc(NCc3ccccc3)cc12)c1cccnc1
IC50 [1]: 8.3 µM
IC50 (HEK-293T): 10 µM
IC50 [2]: 15 µM

O=C(Nc1cc(Cl)cc2c1[nH]c1cnc(NCc3ccccc3)cc12)c1ccccc1
Activity [3]: 55.3%
Activity [4]: 40.1%
Activity [5]: 49.1%
Activity [6]: 11.1%
Activity [7]: 12.7%
Activity [8]: 10.4%
Activity [9]: 11.7%
Activity [10]: 32.4%
Activity [11]: 33.9%
Activity [12]: 22%
Activity [13]: 14.8%
Activity [14]: 6.59%
Activity (HeLa S3 [15]): Active
Activity (HeLa S3 [16]): Active
IC50 [1]: 2.8 µM
IC50 (HEK-293T): 4.8 µM
IC50 [2]: 4.6 µM

Clc1ccc2[nH]c3cnc(NCc4ccccc4)cc3c2c1
Activity [3]: 49%
Activity [4]: 69.5%
Activity [5]: 46.9%
Activity [6]: 11.3%
Activity [7]: 7.74%
Activity [8]: 10.9%
Activity [9]: 18.2%
Activity [10]: 8.2%
Activity [11]: 33%
Activity [12]: 21.4%
Activity [13]: 14.6%
Activity [14]: 9.14%
Activity (HeLa S3 [15]): Active
Activity (HeLa S3 [16]): Active
IC50 [1]: 1.8 µM
IC50 [2]: 2.8 µM

CCNc1cc(Cl)cc2c1[nH]c1cnc(NCc3ccccc3)cc12
IC50 [1]: 0.24 µM
IC50 (HEK-293T): 0.36 µM
IC50 [2]: 0.27 µM

O=C(Nc1cc(Cl)cc2c1[nH]c1cnc(NCc3ccccc3)cc12)C(F)(F)F
IC50 [1]: 5.1 µM
IC50 [2]: 6.3 µM

Clc1cc(Cl)c2[nH]c3cnccc3c2c1
IC50 [2]: 0.2 µM

CCS(=O)(=O)Nc1cc(Cl)cc2c1[nH]c1cnc(NCc3ccccc3)cc12
IC50 [2]: 4.84 µM

CCCCC(=O)Nc1cc(Cl)cc2c1[nH]c1cnc(NCc3ccccc3)cc12
IC50 [1]: 0.53 µM
IC50 (HEK-293T): 0.5 µM
IC50 [2]: 0.99 µM

Clc1cc(NCc2ccncc2)c2[nH]c3cnc(NCc4ccccc4)cc3c2c1
IC50 [1]: 1 µM
IC50 (HEK-293T): 1.4 µM
IC50 [2]: 1.4 µM

O=C(Nc1cc(Cl)cc2c1[nH]c1cnc(NCc3ccccc3)cc12)c1ccccn1
IC50 [1]: 1.9 µM
IC50 (HEK-293T): 4 µM
IC50 [2]: 3.7 µM

Nc1cc2c(cn1)[nH]c1ccc(Cl)cc12
IC50 [1]: 29 µM
IC50 [2]: 71 µM

CC(C)C(=O)Nc1cc(Cl)cc2c1[nH]c1cnc(NCc3ccccc3)cc12
IC50 [1]: 8 µM
IC50 (HEK-293T): 8 µM
IC50 [2]: 9 µM

CS(=O)(=O)Nc1cc(Cl)cc2c1[nH]c1cnc(NCc3ccccc3)cc12
IC50 [2]: 8 µM

Nc1cc2c(cn1)[nH]c1ccccc12
IC50 [1]: 41 µM
IC50 [2]: 66 µM

CCCCNc1cc(Cl)cc2c1[nH]c1cnc(NCc3ccccc3)cc12
IC50 [1]: 1.6 µM
IC50 (HEK-293T): 2.1 µM
IC50 [2]: 2.6 µM

CC(C)Nc1cc(Cl)cc2c1[nH]c1cnc(NCc3ccccc3)cc12
IC50 (HEK-293T): 0.7 µM
IC50 [2]: 1.1 µM
